Assay results from different studies.
Protocols differ between the studies behind these lines.
Target: Serine/threonine-protein kinase Sgk3 (SGK3, Homo sapiens, UniProt Q96BR1)
Sequence (Q96BR1 1-496, as in one of the studies): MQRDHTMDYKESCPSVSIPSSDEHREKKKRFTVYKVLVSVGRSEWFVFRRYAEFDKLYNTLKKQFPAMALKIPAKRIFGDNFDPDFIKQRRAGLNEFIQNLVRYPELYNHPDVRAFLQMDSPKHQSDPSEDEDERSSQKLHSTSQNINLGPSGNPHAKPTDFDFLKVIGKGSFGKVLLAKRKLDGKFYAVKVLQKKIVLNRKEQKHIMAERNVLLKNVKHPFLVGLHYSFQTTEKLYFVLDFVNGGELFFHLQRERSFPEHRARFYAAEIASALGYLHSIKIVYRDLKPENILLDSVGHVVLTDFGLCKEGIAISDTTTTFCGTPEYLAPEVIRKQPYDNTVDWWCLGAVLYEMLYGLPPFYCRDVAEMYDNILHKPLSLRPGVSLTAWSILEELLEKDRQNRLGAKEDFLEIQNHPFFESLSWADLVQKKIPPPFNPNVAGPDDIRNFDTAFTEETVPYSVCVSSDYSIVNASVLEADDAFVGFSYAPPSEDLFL

| Structure (SMILES) | effect on | action | technique | tested at | quantity | result |
| --- | --- | --- | --- | --- | --- | --- |
| CC(C)S(=O)(=O)c1ccc2nccc(Nc3ccc4sc(C5CCCC5)nc4c3)c2c1 | enzyme activity | inhibitor | – | 1 µM | activity vs control | 110% |
| C#Cc1cc(-c2cc(Nc3nc(N[C@@H](C)c4ccc(F)cn4)ncc3Cl)n[nH]2)ccc1C=O | enzyme activity | inhibitor | – | 0.2 µM | inhibition | 19.1% |
| C[C@H]1CC[C@H](n2c3cnccc3c3cnc(Nc4ccc5c(n4)CCN(C(=O)CO)C5)nc32)CC1 | cell-free assay | – | – | 1 µM | remaining signal | 39% |
| CCCCC(=O)Nc1ccc(-c2ccc3ncn(CCC)c(=O)c3c2)cn1 | binding | – | competition with immobilised ligand | 0.5 µM | remaining binding | 97% |
| C=CC(=O)N1CCC[C@@H](n2nc(-c3ccc(Oc4ccccc4)cc3)c3c(N)ncnc32)C1 | enzyme activity | inhibitor | – | 1 µM | inhibition | 9% |
| Cc1cc(O)c(-c2ccc([C@@H](C)CN(C)C)cc2)c2c1[nH]c(=O)c1sccc12 | enzyme activity | inhibitor | – | 0.1 µM | inhibition | 3.22% |
| CO[C@@H]1[C@H](N(C)C(=O)c2ccccc2)C[C@H]2O[C@]1(C)n1c3ccccc3c3c4c(c5c6ccccc6n2c5c31)C(=O)NC4 | enzyme activity | inhibitor | – | 1 µM | inhibition | 43% |
| COc1ccc2[nH]c3c4[nH]c5ccc(OC)cc5c4c4c(c3c2c1)C(=O)NC4=O | binding | – | – | 1 µM | remaining binding | 8.1% |
